Reference: ChEMBL document CHEMBL4321868, “Scaffold Simplification Strategy Leads to a Novel Generation of Dual Human Immunodeficiency Virus and Enterovirus-A71 Entry Inhibitors” (J Med Chem, 2020)
Active and inactive are the calls of the source. The rule behind the calls is not given here.

Experiments:
[1] = Selectivity index, ratio of CC50 for human MT4 cells to EC50 for HIV1 NL4.3 infected in human MT4 cells; type: toxicity, cell-based; settings: read-out: Ratio CC50/EC50
Summary of the method: (§1)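 MT-4 cells (RPMI-1640, 10% FCS, 1% L-glutamine) pre-incubated 30 min at 37 °C with compound, then infected with HIV-1 NL4.3 or HIV-2 ROD according to stock TCID50. After 5 days, CPE scored microscopically and viability read by MTS/PES at A490 to derive EC50; cytotoxicity measured by MTS/PES at 5 days in the same cells. SI = CC50/EC50. Mean ± S.D. of at least 3 experiments.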

RD [2] = assay: Cytotoxicity against human RD cells assessed as induction of cell morphological changes; type: cell-based
Enterovirus A71 [3] = assay: Antiviral activity against Enterovirus A 71 BrCr harboring VP1 S184T/P246S mutant infected in human RD cells assessed as reduction in virus-induced cytopathic effect preincubated for 1 day followed by viral infection and measured after 3 days by MTS/PMS method; type: functional, organism-based, strain BRCR
[4] = system: Human immunodeficiency virus 2; assay: Antiviral activity against HIV-2 ROD infected in human MT4 cells assessed as reduction in virus-induced cytopathic effect preincubated for 30 mins followed by viral infection and measured after 5 days by MTS assay; settings: Human immunodeficiency virus 2, ISOLATE ROD
[5] = system: Human immunodeficiency virus 1; assay: Antiviral activity against HIV1 NL4.3 infected in human MT4 cells assessed as reduction in virus-induced cytopathic effect preincubated for 30 mins followed by viral infection and measured after 5 days by MTS assay; type: functional, organism-based; settings: Human immunodeficiency virus 1, NL4.3, MT4
Enterovirus A71 [6] = assay: Antiviral activity against Enterovirus A71 genotype C2 H08300 461812 infected in human RD cells assessed as reduction in virus-induced cell death preincubated for 1 day followed by viral infection and measured after 3 days by microscopic analysis; type: functional; parameters: scale not given: the % may be the effect or the level left
Summary of the method: (§2)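 RD cells were seeded in 96-well plates and infected the next day at low MOI, with serial compound dilutions added at the same time. Plates were incubated at 37 °C, 5% CO2 for 3 days, until untreated infected controls died. Cell death was quantified by MTS/PMS and EC50 calculated from dose-response curves. Values come from more than 2 dose-response curves across more than 1 experiment, with microscopic quality control.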

Enterovirus A71 [7] = assay: Antiviral activity against Enterovirus A71 genotype B5 TW/70902/08 infected in human RD cells assessed as reduction in virus-induced cell death preincubated for 1 day followed by viral infection and measured after 3 days by […]; type: functional; parameters: scale not given: the % may be the effect or the level left; summary of the method: as §2
[8] = Selectivity index, ratio of CC50 for human MT4 cells to EC50 for HIV-1 NL4.3 infected in human MT4 cells
Enterovirus A71 [9] = assay: Antiviral activity against Enterovirus A71 genotype B2 11316 infected in human RD cells assessed as reduction in virus-induced cell death preincubated for 1 day followed by viral infection and measured after 3 days by microscopic analysis; type: functional; parameters: scale not given: the % may be the effect or the level left; summary of the method: as §2
RD [10] = assay: Cytotoxicity against human RD cells assessed as adverse effect on cell; type: cell-based
Enterovirus A71 [11] = assay: Antiviral activity against Enterovirus A 71 BrCr infected in human RD cells assessed as reduction in virus-induced cytopathic effect preincubated for 1 day followed by viral infection and measured after 3 days by MTS/PMS method; type: functional, organism-based; settings: strain BRCR
Summary of the method: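 RD cells seeded in 96-well plates; next day serial compound dilutions plus virus at low MOI added. Incubation at 37 °C, 5% CO₂ until full CPE in untreated infected controls (3 days). Viability read by MTS/PMS; EC50 as 50% inhibition of virus-induced death from dose-response curves. CC50 from uninfected treated cells in the same setup; SI = CC50/EC50.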

Enterovirus A71 [12] = assay: Antiviral activity against Enterovirus A71 genotype C4 TW/1956/05 infected in human RD cells assessed as reduction in virus-induced cell death preincubated for 1 day followed by viral infection and measured after 3 days by microscopic analysis; type: functional; parameters: scale not given: the % may be the effect or the level left; summary of the method: as §2
Enterovirus A71 [13] = assay: Antiviral activity against Enterovirus A 71 BrCr harboring VP1 P246S mutant infected in human RD cells assessed as reduction in virus-induced cytopathic effect preincubated for 1 day followed by viral infection and measured after 3 days by MTS/PMS method; type: functional, organism-based, strain BRCR
Enterovirus A71 [14] = assay: Antiviral activity against Enterovirus A 71 BrCr harboring VP1 S184T mutant infected in human RD cells assessed as reduction in virus-induced cytopathic effect preincubated for 1 day followed by viral infection and measured after 3 days by MTS/PMS method; type: functional, organism-based, strain BRCR
Enterovirus A71 [15] = assay: Antiviral activity against Enterovirus A71 genotype B2 11316 infected in human RD cells assessed as reduction in virus-induced cytopathic effect preincubated for 1 day followed by viral infection and measured after 3 days by MTS/PMS method; type: functional, organism-based; settings: Enterovirus A, genotype B2 11316, RD
Summary of the method: (§3)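 RD cells seeded in 96-well plates; next day serial compound dilutions plus virus at low MOI added. Incubation at 37 °C, 5% CO₂ until full CPE in untreated infected controls (3 days). CC50 from uninfected treated cells in the same setup; SI = CC50/EC50.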

Enterovirus A71 [16] = assay: Antiviral activity against Enterovirus A71 genotype C2 H08300 461812 infected in human RD cells assessed as reduction in virus-induced cytopathic effect preincubated for 1 day followed by viral infection and measured after 3 days by MTS/PMS method; type: functional, organism-based; settings: Enterovirus A, genotype C2 H08300 461812, RD; summary of the method: as §3
Enterovirus A71 [17] = assay: Antiviral activity against Enterovirus A71 genotype C4 TW/1956/05 infected in human RD cells assessed as reduction in virus-induced cytopathic effect preincubated for 1 day followed by viral infection and measured after 3 days by MTS/PMS method; type: functional, organism-based; settings: Enterovirus A, genotype C4 TW/1956/05, RD; summary of the method: as §3
Enterovirus A71 [18] = assay: Antiviral activity against Enterovirus A71 genotype B5 TW/70902/08 infected in human RD cells assessed as reduction in virus-induced cytopathic effect preincubated for 1 day followed by viral infection and measured after 3 days by MTS/PMS method; type: functional, organism-based; settings: Enterovirus A, genotype B5 TW/70902/08, RD; summary of the method: as §3
Enterovirus A71 [19] = assay: Antiviral activity against Enterovirus A 71 BrCr infected in human RD cells assessed as reduction in virus-induced cell death preincubated for 1 day followed by viral infection and measured after 3 days by microscopic analysis; type: functional, strain BRCR; parameters: scale not given: the % may be the effect or the level left; summary of the method: as §2
[20] = Cytotoxicity against human MT4 cells assessed as reduction in cell viability measured after 5 days by MTS/PES assay; type: cell-based; summary of the method: as §1
[21] = biological target: Human immunodeficiency virus type 1 reverse transcriptase (Human immunodeficiency virus 1) (UniProt Q72547); settings: 3B, MT4, 12 uM
[22] = Selectivity ratio of EC50 for Enterovirus A 71 BrCr infected in human RD cells to EC50 for Enterovirus A 71 genotype B2 11316 infected in human RD cells; type: functional
[23] = Selectivity ratio of EC50 for Enterovirus A 71 BrCr infected in human RD cells to EC50 for Enterovirus A 71 genotype C4 TW/1956/05 infected in human RD cells; type: functional
[24] = Selectivity index, ratio of CC50 for human RD cells to EC50 for Enterovirus A71 BrCr infected in human RD cells; type: toxicity, cell-based; settings: read-out: Ratio CC50/EC50; summary of the method: as §3
Enterovirus A71 [25] = assay: Antiviral activity against Enterovirus A 71 BrCr infected in human RD cells assessed as reduction in viral RNA level at 20 uM preincubated for 1 hr followed by viral infection and measured 8 hrs post-infection by RT-qPCR analysis relative to control; type: functional, strain BRCR; parameters: scale not given: the % may be the effect or the level left
Summary of the method: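 RD cells grown to confluence; compound at 20 μM in 2% FBS medium added 1 h before or 1, 2, 4 h after EV-A71 BrCr infection (MOI 1). Pirodavir 20 μM as entry-inhibitor reference; infected untreated cells as controls. At 8 h post-infection, intracellular RNA isolated and viral RNA quantified by RT-qPCR.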

Enterovirus A71 [26] = assay: Antiviral activity against Enterovirus A 71 BrCr infected in human RD cells assessed as reduction in viral RNA level at 20 uM administered at onset of infection measured 8 hrs post-infection by RT-qPCR analysis relative to control; type: functional, strain BRCR; parameters: scale not given: the % may be the effect or the level left
HeLa = assay: Binding affinity to capsid protein VP1 five fold axis in Enterovirus A71 genotype B2 11316 infected in human HeLa cells at 20 uM measured after 1 hr by cryo-electron microscopic analysis; type: cell-based
[27] = biological target: Envelope glycoprotein gp160 (Human immunodeficiency virus 1) (UniProt Q6QLK5); assay: Binding affinity to recombinant HIV1 3B gp120 by SPR analysis
[28] = biological target: Envelope glycoprotein gp160 (Human immunodeficiency virus 1) (UniProt Q6QLK5); assay: (§4) Inhibition of biotinylated-heparin binding to recombinant HIV1 3B gp120 by SPR analysis
Summary of the method: (§5)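 SPR at 25 °C in PBS with 5% DMSO, 0.005% Tween20, pH 7.4. Minimally biotinylated heparin captured (880 RU) on streptavidin chip. Recombinant HIV-1 IIIB gp120 (10 nM) alone or premixed with a compound concentration range injected 2 min at 10 μl/min; regenerated with 1 M NaCl/10 mM NaOH. Double-referenced; RU converted to % inhibition vs gp120 alone; nonlinear fit, three experiments.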

[29] = biological target: Envelope glycoprotein gp160 (Human immunodeficiency virus 1, UniProt Q6QLK5); assay: as §4; summary of the method: as §5
[30] = system: Human immunodeficiency virus 1; assay: Antiviral activity against HIV1 3B infected in human MT4 cells assessed as reduction in p24 production at 20 uM incubated for 1 hr prior to viral infection followed by compound washout and measured 8 hrs post-infection by ELISA; type: functional, organism-based
[31] = system: Human immunodeficiency virus 1; assay: Antiviral activity against HIV1 3B infected in human MT4 cells assessed as reduction in p24 production at 20 uM administered at onset of infection measured 8 hrs post-infection by ELISA; type: functional, organism-based

Chain of Envelope glycoprotein gp160 (Human immunodeficiency virus 1) (Q6QLK5 1-814): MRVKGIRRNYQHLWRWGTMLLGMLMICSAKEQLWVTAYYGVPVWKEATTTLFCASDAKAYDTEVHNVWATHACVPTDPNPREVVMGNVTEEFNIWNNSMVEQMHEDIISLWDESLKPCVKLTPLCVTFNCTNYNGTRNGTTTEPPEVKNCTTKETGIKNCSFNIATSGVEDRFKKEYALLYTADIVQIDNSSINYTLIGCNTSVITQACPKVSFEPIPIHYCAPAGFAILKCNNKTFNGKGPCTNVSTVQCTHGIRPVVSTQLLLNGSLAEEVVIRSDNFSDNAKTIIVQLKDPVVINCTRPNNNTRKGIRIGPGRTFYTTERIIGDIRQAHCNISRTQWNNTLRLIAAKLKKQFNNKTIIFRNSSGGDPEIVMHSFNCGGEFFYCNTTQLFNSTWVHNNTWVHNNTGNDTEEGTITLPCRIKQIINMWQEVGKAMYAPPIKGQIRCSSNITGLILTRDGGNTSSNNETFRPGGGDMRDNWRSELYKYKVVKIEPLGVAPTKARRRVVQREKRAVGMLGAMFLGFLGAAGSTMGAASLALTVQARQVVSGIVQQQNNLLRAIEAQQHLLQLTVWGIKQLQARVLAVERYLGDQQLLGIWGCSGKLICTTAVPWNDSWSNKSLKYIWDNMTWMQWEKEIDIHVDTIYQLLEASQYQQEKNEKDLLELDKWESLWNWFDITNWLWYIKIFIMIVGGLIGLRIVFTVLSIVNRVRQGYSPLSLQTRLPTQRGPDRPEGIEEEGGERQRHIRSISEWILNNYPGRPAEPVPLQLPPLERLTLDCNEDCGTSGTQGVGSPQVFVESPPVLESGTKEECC
Chain of Envelope glycoprotein gp160 (Q6QLK5 whole entry): as the sequence (Q6QLK5 1-814) above

Compound	selectivity ratio [1]	Activity (RD [2])	EC50 (Enterovirus A71 [3]) [µM]	EC50 [4] [µM]	EC50 [5] [µM]	Activity (Enterovirus A71 [6]) [%]	Activity (Enterovirus A71 [7]) [%]	selectivity ratio [8]	Activity (Enterovirus A71 [9]) [%]	Activity (RD [10])	EC50 (Enterovirus A71 [11]) [µM]	EC90 (Enterovirus A71 [11]) [µM]	Activity (Enterovirus A71 [12]) [%]	EC50 (Enterovirus A71 [13]) [µM]	EC50 (Enterovirus A71 [14]) [µM]	EC50 (Enterovirus A71 [15]) [µM]	EC50 (Enterovirus A71 [16]) [µM]	EC50 (Enterovirus A71 [17]) [µM]	Activity (Enterovirus A71 [19]) [%]	CC50 at 120 h [20] [µM]	other results
O=C(CCC(CCC(=O)N[C@H](Cc1c[nH]c2ccccc12)C(=O)O)(CCC(=O)N[C@H](Cc1c[nH]c2ccccc12)C(=O)O)NC(=O)CCOCC(COCCC(=O)NC(CCC(=O)N[C@H](Cc1c[nH]c2ccccc12)C(=O)O)(CCC(=O)N[C@H](Cc1c[nH]c2ccccc12)C(=O)O)CCC(=O)N[C@H](Cc1c[nH]c2ccccc12)C(=O)O)(COCCC(=O)NC(CCC(=O)N[C@H](Cc1c[nH]c2ccccc12)C(=O)O)(CCC(=O)N[C@H](Cc1c[nH]c2ccccc12)C(=O)O)CCC(=O)N[C@H](Cc1c[nH]c2ccccc12)C(=O)O)COCCC(=O)NC(CCC(=O)N[C@H](Cc1c[nH]c2ccccc12)C(=O)O)(CCC(=O)N[C@H](Cc1c[nH]c2ccccc12)C(=O)O)CCC(=O)N[C@H](Cc1c[nH]c2ccccc12)C(=O)O)N[C@H](Cc1c[nH]c2ccccc12)C(=O)O	> 43	Non-Toxic	8.93	6.6	2.3	100	100	> 43	100	Non-Toxic	0.28 to 0.3	0.5	100	4.71	1.99	0.0004	0.0011	0.0002	100	> 100	EC50 (Enterovirus A71 [18]): 0.0002 µM
Cc1cn([C@H]2C[C@H](N=[N+]=[N-])[C@@H](CO)O2)c(=O)[nH]c1=O																					inhibition [21]: Active
O=C(CCOCC(COCCC(=O)NC(Cc1c(-c2cccc(C(=O)O)c2)[nH]c2ccccc12)C(=O)O)(COCCC(=O)NC(Cc1c(-c2cccc(C(=O)O)c2)[nH]c2ccccc12)C(=O)O)COCCC(=O)NC(Cc1c(-c2cccc(C(=O)O)c2)[nH]c2ccccc12)C(=O)O)NC(Cc1c(-c2cccc(C(=O)O)c2)[nH]c2ccccc12)C(=O)O (stereo not drawn)	> 50	Non-Toxic		0.76	2	100	100	> 50	100	Non-Toxic	0.175 to 0.19	0.3	100			0.052	0.0073	0.002	100	> 100	Ratio EC50 [22]: 4; Ratio EC50 [23]: 88; EC50 (Enterovirus A71 [18]): 0.018 µM; selectivity ratio [24]: > 336
CCOC(=O)c1ccc(OCCC2CCN(c3ccc(C)nn3)CC2)cc1 [PIRODAVIR]											0.3	0.6									Activity (Enterovirus A71 [25]): 100%; Activity (Enterovirus A71 [26]): 100%; selectivity ratio [24]: > 333
O=C(CCOCC(COCCC(=O)NC(Cc1c(-c2cc(C(=O)O)cc(C(=O)O)c2)[nH]c2ccccc12)C(=O)O)(COCCC(=O)NC(Cc1c(-c2cc(C(=O)O)cc(C(=O)O)c2)[nH]c2ccccc12)C(=O)O)COCCC(=O)NC(Cc1c(-c2cc(C(=O)O)cc(C(=O)O)c2)[nH]c2ccccc12)C(=O)O)NC(Cc1c(-c2cc(C(=O)O)cc(C(=O)O)c2)[nH]c2ccccc12)C(=O)O (stereo not drawn)		Non-Toxic	0.3	0.02		100	100		100	Non-Toxic	0.04 to 0.109	0.16	100	0.2	0.9				100	> 100	Activity (HeLa): Active; Activity [27]: Dose-dependent effect; inhibition [28]: Dose-dependent effect; IC50 [29]: 0.211 µM; Activity [30]: Active; Activity [31]: Active
